In brackets after ≈: the same amount, converted by molar mass.
Tests used:
[1] = Intrinsic solubility of CPT/HCPT; assay type: physicochemical; details: PBS (CPT); NaD2PO4 buffer (HCPT), aqueous buffer, thermodynamic from solid
Summary of the method: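 Excess solid stirred at room temperature, then undissolved material removed by centrifugation. In PBS: stirred 6 h; supernatant quantified by UV–vis against an absorbance standard curve. In NaD2PO4 (10 mM, pD 7.4): stirred 3 h; supernatant quantified by 1H NMR integration against a known concentration of 1,3,5-benzenetricarboxylic acid as internal reference.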

[2] = Solubility enhancement assay with WP6; assay type: physicochemical; details: for solubility at 3 h: NaD2PO4 buffer with WP6, pH 7.4; for solubility enhancement in the presence of WP6: versus intrinsic solubility
Summary of the method: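 Excess solid test compound stirred 3 h at room temperature in NaD2PO4 (10 mM, pD 7.4) containing a known concentration of pillararene host. Undissolved drug removed by centrifugation. Supernatant drug quantified by 1H NMR integration against subsequently added 1,3,5-benzenetricarboxylic acid as internal reference. Each point in triplicate; phase solubility diagrams plotted; enhancement taken relative to intrinsic solubility.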

[3] = tested on: Hela cells; experiment: In vitro cytotoxicity against cancer cells, CCK-8 assay; assay type: cell-based; details: Homo sapiens, 24 h
Summary of the method: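 HeLa cells seeded at 4 × 10^3/well and cultured 12 h, then given fresh medium with free test compound, pillararene host alone, or host-loaded test compound for 24 h. Drug range 5 × 10–4–5 × 101 μM; host alone 5 × 10–3–5 × 102 μM. CCK-8 added for 3 h, OD read at 450 nm. Viability was set relative to a medium-only control (100%). IC50 is the concentration giving 50% viability. Mean ± SD, n = 6; Student's t test.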

Row | Compound | solubility [1] [µM] | solubility at 3 h [2] [µM] | solubility enhancement in the presence of WP6 [2] [times] | IC50 [3] [nM]
1 | CC[C@@]1(O)C(=O)OCc2c1cc1n(c2=O)Cc2cc3ccccc3nc2-1 [CPT, 20-(S)-camptothecin] | 5 (≈ 1.74 µg/mL) | > 1000 | 380 | 800
2 | CC[C@@]1(O)C(=O)OCc2c1cc1n(c2=O)Cc2cc3cc(O)ccc3nc2-1 [HCPT, 10-hydroxycamptothecin] | 29 (≈ 10.6 µg/mL) | > 1000 | 40 | 1300
